# ChEMBL document CHEMBL4342521 (J Med Chem, 2020)
# The source made the active and inactive calls. The rule behind the calls is not given here.
# What was measured:
# NCI-H522 = assay: Antiproliferative activity against human NCI-H522 cells assessed as reduction in cell viability after 48 hrs by CellTiter-Blue assay; type: functional; conditions: NCI-H522, 48 h, read-out: LC50 (the source's name)
# Method in brief: (§1)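 Cells grown in RPMI1640 with 10% FBS at 37 °C, 5% CO₂. 5,000–10,000 cells/well were pre-incubated overnight, and a time-zero CellTiter-Blue read was taken. Six 10-fold dilutions (top final 10 μM) were applied for 48 h, followed by 0.125 mg/mL CellTiter-Blue for 2–4 h. Resorufin fluorescence was read at ex 560/em 590 nm. […] Triplicates.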
# TK-10 = assay: Antiproliferative activity against human TK10 cells assessed as reduction in cell viability after 48 hrs by CellTiter-Blue assay; type: functional; conditions: TK-10, 48 h, read-out: LC50 (the source's name)
# Method in brief: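 NCI-60 panel lines grown in RPMI1640 with 10% FBS at 37 °C, 5% CO₂. Seeded at 5,000–10,000 cells/well and pre-incubated overnight. Exposed for 48 h to six 10-fold dilutions (top final 10 μM), with a time-zero plate read at dosing. CellTiter-Blue (0.125 mg/mL) for 2–4 h, fluorescence 560/590 nm, triplicate curves.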
# MV4-11 = assay: Antiproliferative activity agaisnt human MV4-11 cells expressing wild type p53/FLT3-ITD mutant assessed as cell death at 10 uM after 48 hrs by CellTiter-blue assay; type: functional, cell-based
# SR [1] = assay: […] in human SR cells harboring wild type p53 assessed as pro-caspase 3 cleavage at 50 to 200 nM after 24 hrs by Western blot analysis; type: cell-based
# SR [2] = assay: Induction of apoptosis in human SR cells harboring wild type p53 assessed as pro-caspase 3 cleavage at 50 to 200 nM after 24 hrs by Western blot anlaysis; type: functional, cell-based
# Method in brief: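 Cells (1,500,000 per well) grown 12 h, then drug-treated as specified. Lysed in RIPA buffer, sonicated, centrifuged, protein normalized by BCA. Run on 4–12% Bis-Tris gels in MES, transferred, probed overnight at 4 °C with primary antibodies at 1/1000. Actin served as reference for LC3-II quantitation.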
# DU-145 = assay: Antiproliferative activity against human DU145 cells assessed as reduction in cell viability after 48 hrs by CellTiter-Blue assay; type: functional; conditions: DU-145, 48 h, read-out: LC50 (the source's name); method in brief: as §1
# SN12C = assay: Antiproliferative activity against human SN12C cells assessed as reduction in cell viability after 48 hrs by CellTiter-Blue assay; type: functional; conditions: read-out: LC50 (the source's name); method in brief: as §1
# HCT-116 = assay: Antiproliferative activity against human HCT116 cells assessed as reduction in cell viability after 48 hrs by CellTiter-Blue assay; type: functional; conditions: HCT-116, 48 h, read-out: LC50 (the source's name); method in brief: as §1
structure (smiles),measurement,setting,value
CCCNNC(=O)/C=C/c1ccc(CNCCc2c(C)[nH]c3ccccc23)cc1.O=C(O)C(F)(F)F,CC50,NCI-H522,> 10 µM
same,CC50,TK-10,> 10 µM
same,Activity,MV4-11,Active
same,Activity,SR [1],Active
same,Activity,SR [2],inactive
same,CC50,DU-145,> 10 µM
same,CC50,SN12C,> 10 µM
same,CC50,HCT-116,0.879 µM
